# Reference: publication PMC7280087 (Drug Design, Development and Therapy, 2020)
# Assays:
# [1] = assay type: in vivo, Sprague-Dawley rats; conditions: single-dose group (voriconazole 30 mg/kg); vonoprazan 10 mg/kg oral; rats
# [2] = molecular target: vonoprazan metabolism in rat liver microsomes; assay: Inhibition of vonoprazan metabolism by voriconazole in rat liver microsomes; assay type: in vitro ADME; conditions: RLM; for mode of inhibition of vonoprazan metabolism: Lineweaver–Burk plot, Ki ≠ αKi
# Outline: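 Rat liver microsomes were prepared in-house and used at 0.44 mg/mL, with 1 mM NADPH in 100 mM potassium phosphate (pH 7.4) in a 200 µL volume. Test inhibitor was at 0, 1.5, 3, 6 and 12 μM and substrate at 5, 10, 20 and 40 μM. Incubation ran 50 min at 37°C, was stopped by −80°C cooling, then acetonitrile plus IS was added. Substrate was quantified by LC-MS/MS, with Lineweaver–Burk and secondary plots giving Ki and αKi.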
# [3] = 0-12 μM voriconazole, 5-40 μM vonoprazan, Lineweaver–Burk secondary plot
Compound,decrease of CLz/F compared with the control group [1] [fold],"Ki [2, 3] [nM]","αKi [2, 3] [µM]",mode of inhibition of vonoprazan metabolism [2],mode of inhibition of vonoprazan metabolism ([2]; listed as voriconazole)
"CNCc1cc(-c2ccccc2F)n(S(=O)(=O)c2cccnc2)c1 [Vonoprazan, vonoprazan]",2.7,,,,
"C[C@@H](c1ncncc1F)[C@](O)(Cn1cncn1)c1ccc(F)cc1F [Voriconazole, voriconazole]",,2690,5.32,mixed inhibition,mixed type
